Bioassay records from PubChem BioAssay.
NR2E3 ag-1: NR2E3 agonists in two-hybrid cells, primary screen, cell-based, luminescence, CHO-S, Gal4-NCOR/VP16-NR2E3; Photoreceptor-specific nuclear receptor (Homo sapiens), Q9Y5X4; luciferase; inhibition of corepressor binding, % at 3.98 µM; 360,000 compounds, 0.35% hits; AID 602229, 2012;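 active = inhibition above the mean of all tested compounds plus 3 SD, cut at about 70% in these data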;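 note: 0% = DMSO with NR2E3 transfected cells and 100% = cells lacking NR2E3 construct; higher means lower luciferase signal from less NR2E3 corepressor binding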
NR2E3 ag-2: inhibitors of NR2E3-RetCOR corepressor binding, primary screen, NR2E3 agonist project, biochemical, TR-FRET, GST-NR2E3, biotin-RetCOR. Photoreceptor-specific nuclear receptor (Homo sapiens), Q9Y5X4. 1536-well. inhibition of corepressor binding, % at 4.78 µM. 320,000 compounds, 0.12% hits. AID 2300, 2010;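 active = percent inhibition above the cutoff of mean plus 3 SD of all tested compounds, set per screening campaign, cut at about 20% in these data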;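 note: 0% = DMSO wells and 100% = biotin wells as full block of FRET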
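Material: NR2E3–RetCOR corepressor complex | Quantity: 1.35 nM GST-tagged NR2E3 final | Schedule: 5 h at 4 °C | Replication: Singlicate compound wells | Reagent: RetCOR corepressor, biotinylated, 7 nM | Controls: Biotin wells as high control, 0.6% DMSO wells as low control | Signal: TR-FRET, Eu(K)-anti-GST donor, streptavidin-D2 acceptor, ex 340, em 617/671 nm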
PG9 binder: binders of HIV-1 gp120 antibody PG9, primary screen, biochemical, TR-FRET. HIV-1 gp120 / PG9 antibody interaction. TR-FRET gp120-PG9 antibody binding. inhibition, % at 6.7 µM. 360,000 compounds, 0.43% hits. AID 624416, 2012; in the data active = inhibition above about 8.5%
PKA-R2B act: activators of PKA-R2B holoenzyme, primary screen, biochemical, fluorescence polarization, Cy5-IP20, human; activation, % at 11.4 µM; PKA-R2B holoenzyme dissociation; R2B truncated from residue 108, S112A mutant; 0% DMSO only, 100% 113 µM cGMP; 340,000 compounds, 0.079% hits; cAMP-dependent protein kinase catalytic subunit beta (Homo sapiens) + cAMP-dependent …;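 active = activation above a cutoff set at the mean over all compounds plus 3 SD, cut at about 18% in these data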;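 note: higher means more holoenzyme dissociation and a rise in polarization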
Rev-erbA mod: modulators of Rev-erb alpha DNA binding, primary screen, biochemical, FITC-DNA, fluorescence polarization, uHTS. Nuclear receptor subfamily 1 group D member 1 (Homo sapiens), P20393. Rev-erbα–FITC-DNA binding, 90 min. activity, % at 10 µM. 370,000 compounds, 0.79% hits. AID 1259318, 2017;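 active = activity above about 14%, limit read from the data; passing the limit was not always enough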;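 note: 0% = DMSO wells with 35 nM protein and 100% = DMSO wells with 750 nM protein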
PKA-R1A act: activators of PKA-R1A holoenzyme, primary screen, biochemical, fluorescence polarization, Cy5-IP20, bovine R1A, mouse PKAc. cAMP-dependent protein kinase type I-alpha regulatory subunit (Bos taurus) + …. PKA-R1A dissociation; scaled: DMSO 0%, 113 µM cGMP 100%. activation, % at 11.4 µM. 340,000 compounds, 0.083% hits. AID 504707, 2011;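 active = percent activation above the mean of all tested compounds plus 3 SD, cut at about 19% in these data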;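 note: higher means more PKAc released from R1A so a rise in polarization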
R2B FP artifact: fluorescence polarization artefacts, biochemical, artefact control for PKA-R2B activator project | FP artifact counterscreen | 270 compounds, 6% hits | activation, % at 11.4 µM | shares compounds with PKA-R2B act; in the data active = activation above about 20%;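 note: Cy5 labelled IP20 peptide probe with compound but no PKA protein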
PKA-R2B act conf: activators of PKA-R2B holoenzyme, confirmation, biochemical, fluorescence polarization, human | shares compounds with PKA-R2B act | PKA-R2B complex, activation | activation, % at 11.4 µM | 270 compounds, 9% hits; in the data active = activation above about 19%
R1A FP artifact: FP signal interference without PKA proteins, confirmation, artefact control for PKA-R1A activator project, biochemical, fluorescence polarization, triplicate; Cy5-IP20 peptide alone, fluorescence polarization artifact counterscreen; activation, % at 11.4 µM; AID 504799, 2011; shares compounds with PKA-R1A act; 280 compounds, 7% hits;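 active = mean activation over triplicate runs exceeds the adjusted cutoff derived for the parent primary screen, cut at about 19% in these data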;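 note: no PKA protein present so any polarization rise reflects compound interference; 0% = tracer peptide mix alone and 100% = mix with added PKA catalytic subunit; higher means stronger polarization artifact and likely false positive in parent screen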
PKA-R1A confirm: activators of PKA-R1A holoenzyme, confirmation, biochemical, fluorescence polarization, Cy5-IP20, triplicate. activation, % at 11.4 µM. AID 504800, 2011. PKA-R1A holoenzyme dissociation. 280 compounds, 9% hits. shares compounds with PKA-R1A act;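 active = mean activation over replicate wells exceeds the adjusted hit threshold taken from the earlier primary screen, cut at about 20% in these data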;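 note: 0% = holoenzyme mix with DMSO only and 100% = cGMP-activated control wells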
Target sequence (P00514 whole entry, looked up): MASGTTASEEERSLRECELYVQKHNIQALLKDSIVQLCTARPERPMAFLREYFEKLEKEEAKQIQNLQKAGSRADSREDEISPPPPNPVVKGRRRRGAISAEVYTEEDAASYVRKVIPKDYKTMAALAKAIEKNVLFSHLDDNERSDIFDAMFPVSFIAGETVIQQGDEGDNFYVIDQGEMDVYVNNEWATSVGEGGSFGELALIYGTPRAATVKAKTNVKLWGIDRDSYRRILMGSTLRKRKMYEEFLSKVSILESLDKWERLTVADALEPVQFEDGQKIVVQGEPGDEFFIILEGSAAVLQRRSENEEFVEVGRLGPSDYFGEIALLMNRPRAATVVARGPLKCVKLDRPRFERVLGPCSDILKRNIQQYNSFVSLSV
Starred values were filed as active, the others as inactive; . = no result given. Only some compounds are listed: those with a hit (about 1.6% of all), similar ones and a draw of the others.

SMILES	NR2E3 ag-1	NR2E3 ag-2	PG9 binder	PKA-R2B act	Rev-erbA mod	PKA-R1A act	R1A FP artifact	PKA-R1A confirm	others
COc1ccc(-n2c(C)cc(C(=O)CSc3ccc(NC(C)=O)cc3)c2C)cc1	-78	-1	-2	-14	5	-2	.	.
CN(C)c1ccc(C(=O)OCC(=O)Nc2ccc(S(N)(=O)=O)cc2)cc1	4	-21	-1	48*	-9	46*	58*	63*	R2B FP artifact=58*;PKA-R2B act conf=59*
O=C(NCc1ccco1)c1cccc2c1C(=O)c1ccc(N3CCC(N4CCCCC4)CC3)cc1S2(=O)=O	-27	.	2	6	-30	20*	4	1
CNC(=O)c1cnn(-c2nc(-c3ccc(OC)cc3)cs2)c1C(F)(F)F	-68	0	-1	-14	5	7	.	.
Nc1ncnc2c1nc(Br)n2[C@@H]1O[C@@H]2COP(=O)(O)O[C@H]2[C@H]1O	-12	1	-3	107*	-2	117*	-2	106*	R2B FP artifact=-2;PKA-R2B act conf=98*
O=C(NN=C/C=C/c1ccco1)c1cc(-c2ccc(Cl)cc2)n[nH]1	.	.	.	.	1	.	.	.
CC(=O)c1ccc(N2CCN(S(=O)(=O)c3ccc4ccccc4c3)CC2)cc1	11	-1	1	2	-4	6	.	.
O=C(NC1CCCCC1)c1c(O)nc2sccn2c1=O	-13	-1	1	20*	-9	4	.	.	R2B FP artifact=8;PKA-R2B act conf=0
CCC1NC(=O)c2cc(S(N)(=O)=O)c(Cl)cc2N1 (configuration not stated)	-7	1	-1	21*	1	10	.	.	R2B FP artifact=4;PKA-R2B act conf=2
O=C1Nc2ccccc2Cc2ccccc21	7	.	-2	-2	-4	20*	2	3
Cc1ccc(Cl)cc1N1CCN(Cc2nc3c(c(=O)[nH]c(=O)n3C)n2CCc2ccccc2)CC1	-4	2	-2	6	2	-4	.	.
Cc1ccc(-n2c(SCC(=O)c3ccc(F)cc3)nnc2-c2cccnc2)cc1	.	.	.	.	4	.	.	.
CC(C)(C)S(=O)(=O)c1cnc(-c2ccccn2)nc1N	15	3	-2	-3	1	20*	5	1
COC(=O)N/N=C/c1cn(CCOc2ccccc2)c2ccccc12	-7	1	-1	20*	5	-1	.	.	R2B FP artifact=2;PKA-R2B act conf=-1
CC(NC(=O)Cc1ccc(F)cc1)c1ccc(F)cc1 (configuration not stated)	-25	2	-1	19*	0	2	.	.	R2B FP artifact=1;PKA-R2B act conf=6
COC(=O)CCN(Cc1ccc(OC)cc1OC)S(=O)(=O)c1ccccc1Br	.	.	1	.	-8	.	.	.
Cc1cc(=O)n2[nH]c(NCc3c(F)cccc3Cl)nc2n1	-12	4	-2	72*	-5	60*	103*	100*	R2B FP artifact=103*;PKA-R2B act conf=93*
COCCN1C=C2C(=O)C(C)(OC(=O)CCC(=O)OC)C(=O)C=C2C=C1C1CC1 (configuration not stated)	9	3	.	20*	.	0	.	.	R2B FP artifact=2;PKA-R2B act conf=-3
[C-]#[N+][C@]12C(=O)[C@H](C=C(Cl)[C@@]1(C)C=C)C(C)(C)[C@H]1C(=O)N(C)c3cccc2c31	.	.	.	.	3	.	.	.
CC(=O)OC1c2ccccc2C(=O)N1c1ccccc1C (configuration not stated)	-13	4	0	-1	0	1	.	.
O=C(Nc1ccc(F)cc1F)c1ccco1	-35	0	-5	6	2	24*	3	6
Nc1nc2c(nc(Br)n2[C@@H]2O[C@@H]3COP(=O)(O)O[C@H]3[C@H]2O)c(=O)[nH]1	-4	0	-2	77*	-4	53*	0	50*	R2B FP artifact=0;PKA-R2B act conf=78*
N#C/C(=C\c1ccc2c(c1)OCO2)C(N)=S	-14	10	-1	.	-3	.	.	.
Cc1oc2ccc(OCc3c(F)cccc3Cl)cc2c1C(=O)O	-8	4	0	27*	-2	51*	45*	51*	R2B FP artifact=45*;PKA-R2B act conf=52*
COc1cccc(C(=O)N2CCN(C(=O)C3CCCO3)CC2)c1 (configuration not stated)	-19	3	-1	4	6	20*	3	6
SMILES	NR2E3 ag-1	NR2E3 ag-2	PG9 binder	PKA-R2B act	Rev-erbA mod	PKA-R1A act	R1A FP artifact	PKA-R1A confirm	others
CCCCOc1ccc(C(=O)NC2CCCCN(Cc3cccc(C(F)(F)F)c3)C2=O)cc1 (configuration not stated)	.	.	.	.	6	.	.	.
COCCn1c(=NC(=O)C2COc3ccccc3O2)sc2cc(S(N)(=O)=O)ccc21 (configuration not stated)	-3	-4	0	1	-6	-9	.	.
O=S1(=O)c2ccc(Br)cc2OC[C@@H](Cc2ccccc2)N1Cc1cn(Cc2ccc(Cl)cc2)nn1	.	.	.	.	-4	.	.	.
Cc1cc(C)c(C)c(S(=O)(=O)N2CCC(C(=O)NNC(=O)c3ccccc3O)CC2)c1C	-12	-1	1	46*	1	47*	53*	45*	R2B FP artifact=53*;PKA-R2B act conf=44*
Cn1cnc(S(=O)(=O)Nc2cc(C(F)(F)F)ccc2N2CCOCC2)c1	-2	-1	-1	20*	3	-4	.	.	R2B FP artifact=1;PKA-R2B act conf=-1
Cc1cccc(CCNc2nc3ccc(C)cc3n3cnnc23)c1	-7	1	-2	-5	13	-6	.	.
COc1cccc(/C=N/NC(=O)CCc2ccccc2)c1	-28	3	-1	-5	.	23*	5	2
Cc1ccc(-n2ncc(Br)c(Br)c2=O)cc1	0	.	.	0	.	6	.	.
Cc1nc2c(c(=O)c3ccccc3n2C)c(=O)n1-c1ccc(F)cc1	-23	3	0	-1	-5	1	.	.
